The record followed here is ChEMBL document CHEMBL1914443, “Inhibition of c-Kit, VEGFR-2 (KDR), and ABCG2 by analogues of OSI-930” (Bioorg Med Chem Lett, 2011).

Broadly, the inhibition is the relative decrease from the control value, in per cent. Higher therefore signals strong suppression.

For data set [1], the target named is T1, ABCG2 (Homo sapiens, UniProt Q9UNQ0).
T1 sequence (Q9UNQ0 whole entry): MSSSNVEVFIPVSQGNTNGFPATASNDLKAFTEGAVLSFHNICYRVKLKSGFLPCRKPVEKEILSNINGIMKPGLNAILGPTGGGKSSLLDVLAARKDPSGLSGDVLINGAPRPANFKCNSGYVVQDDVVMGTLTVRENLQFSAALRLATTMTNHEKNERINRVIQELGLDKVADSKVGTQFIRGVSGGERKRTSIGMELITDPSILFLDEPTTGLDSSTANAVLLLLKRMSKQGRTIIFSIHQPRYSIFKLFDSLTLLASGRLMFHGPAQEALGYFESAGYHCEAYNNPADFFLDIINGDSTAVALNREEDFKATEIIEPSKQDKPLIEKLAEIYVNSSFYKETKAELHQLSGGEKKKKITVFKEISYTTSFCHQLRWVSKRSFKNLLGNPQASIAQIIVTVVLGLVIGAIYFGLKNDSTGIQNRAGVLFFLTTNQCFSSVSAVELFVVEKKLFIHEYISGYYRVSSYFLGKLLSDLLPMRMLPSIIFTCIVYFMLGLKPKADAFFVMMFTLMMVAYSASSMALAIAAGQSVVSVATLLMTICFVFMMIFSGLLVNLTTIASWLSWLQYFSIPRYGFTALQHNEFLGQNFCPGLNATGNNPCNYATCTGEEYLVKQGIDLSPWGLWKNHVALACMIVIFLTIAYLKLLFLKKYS
In words: Inhibition of ATP-dependent ABCG2 pump assessed as ratio of compound IC50 for HEK/ABCG2-482-R2 cells to IC50 for HEK293/pcDNA3.1 cells after 72 hrs by MTT assay. The following applies: HEK/ABCG2-482-R2 cells versus HEK293/pcDNA3.1 cells, read-out: Ratio IC50. In a few lines: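 Fold-resistance was calculated as mitoxantrone IC50 in HEK/ABCG2-482-R2 (wild-type ABCG2-transfected) cells divided by mitoxantrone IC50 in HEK293/pcDNA3 parental cells, with or without analogue at 10 μM. FTC at 2.5 μM served as the reference. Cell survival was measured by MTT. Results are means ± SD of at least three independent experiments, each run in triplicate.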
A general note: Tetrazolium assays rely on reduction of a dye to a coloured formazan, in cell work by metabolically active cells.

For data set [2], the target named is Platelet-derived growth factor receptor beta (Homo sapiens) (UniProt P09619). In words: Inhibition of PDGFRbeta using Tyr 04 peptide as substrate at 10 uM after 60 mins by Z'-LYTE assay.
For data set [3], the target named is T2, Mast/stem cell growth factor receptor Kit (Homo sapiens, UniProt P10721). In words: Inhibition of c-Kit using Tyr 06 peptide as substrate at 10 uM after 60 mins by Z'-LYTE assay.
T2 sequence (P10721 whole entry): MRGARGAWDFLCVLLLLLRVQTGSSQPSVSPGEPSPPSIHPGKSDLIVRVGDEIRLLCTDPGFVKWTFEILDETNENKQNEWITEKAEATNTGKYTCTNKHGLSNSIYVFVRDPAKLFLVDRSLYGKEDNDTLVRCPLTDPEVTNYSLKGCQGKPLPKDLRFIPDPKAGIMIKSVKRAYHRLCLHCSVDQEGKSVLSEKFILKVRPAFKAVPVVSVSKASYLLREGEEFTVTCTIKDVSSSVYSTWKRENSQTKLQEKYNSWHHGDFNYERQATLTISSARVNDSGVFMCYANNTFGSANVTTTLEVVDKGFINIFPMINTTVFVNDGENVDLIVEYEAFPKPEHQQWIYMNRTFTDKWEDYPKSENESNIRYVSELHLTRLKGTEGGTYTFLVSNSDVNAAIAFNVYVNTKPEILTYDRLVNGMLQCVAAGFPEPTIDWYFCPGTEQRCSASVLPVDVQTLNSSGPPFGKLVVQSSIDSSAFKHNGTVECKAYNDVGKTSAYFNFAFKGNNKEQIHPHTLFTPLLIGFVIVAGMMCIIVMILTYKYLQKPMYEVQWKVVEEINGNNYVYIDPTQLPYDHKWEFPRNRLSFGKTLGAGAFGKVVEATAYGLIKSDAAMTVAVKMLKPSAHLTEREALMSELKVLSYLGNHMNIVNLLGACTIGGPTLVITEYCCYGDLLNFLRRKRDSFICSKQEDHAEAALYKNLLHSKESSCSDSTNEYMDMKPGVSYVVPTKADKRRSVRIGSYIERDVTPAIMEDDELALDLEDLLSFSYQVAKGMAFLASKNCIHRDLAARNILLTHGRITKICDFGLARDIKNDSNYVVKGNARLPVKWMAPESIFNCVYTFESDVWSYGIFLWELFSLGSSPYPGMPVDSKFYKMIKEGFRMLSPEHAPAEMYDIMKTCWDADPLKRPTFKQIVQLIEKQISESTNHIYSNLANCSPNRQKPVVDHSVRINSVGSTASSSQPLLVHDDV
Data set [4] has as its target Angiopoietin-1 receptor (Homo sapiens) (UniProt Q02763). In words: Inhibition of Tie-2 using Tyr 05 peptide as substrate at 1 uM after 60 mins by Z'-LYTE assay.
In data set [5] the target is Platelet-derived growth factor receptor alpha (Homo sapiens) (UniProt P16234). In words: Inhibition of PDGFRalpha using Tyr 04 peptide as substrate at 1 uM after 60 mins by Z'-LYTE assay.
Platelet-derived growth factor receptor alpha (Homo sapiens), sequence (P16234 whole entry): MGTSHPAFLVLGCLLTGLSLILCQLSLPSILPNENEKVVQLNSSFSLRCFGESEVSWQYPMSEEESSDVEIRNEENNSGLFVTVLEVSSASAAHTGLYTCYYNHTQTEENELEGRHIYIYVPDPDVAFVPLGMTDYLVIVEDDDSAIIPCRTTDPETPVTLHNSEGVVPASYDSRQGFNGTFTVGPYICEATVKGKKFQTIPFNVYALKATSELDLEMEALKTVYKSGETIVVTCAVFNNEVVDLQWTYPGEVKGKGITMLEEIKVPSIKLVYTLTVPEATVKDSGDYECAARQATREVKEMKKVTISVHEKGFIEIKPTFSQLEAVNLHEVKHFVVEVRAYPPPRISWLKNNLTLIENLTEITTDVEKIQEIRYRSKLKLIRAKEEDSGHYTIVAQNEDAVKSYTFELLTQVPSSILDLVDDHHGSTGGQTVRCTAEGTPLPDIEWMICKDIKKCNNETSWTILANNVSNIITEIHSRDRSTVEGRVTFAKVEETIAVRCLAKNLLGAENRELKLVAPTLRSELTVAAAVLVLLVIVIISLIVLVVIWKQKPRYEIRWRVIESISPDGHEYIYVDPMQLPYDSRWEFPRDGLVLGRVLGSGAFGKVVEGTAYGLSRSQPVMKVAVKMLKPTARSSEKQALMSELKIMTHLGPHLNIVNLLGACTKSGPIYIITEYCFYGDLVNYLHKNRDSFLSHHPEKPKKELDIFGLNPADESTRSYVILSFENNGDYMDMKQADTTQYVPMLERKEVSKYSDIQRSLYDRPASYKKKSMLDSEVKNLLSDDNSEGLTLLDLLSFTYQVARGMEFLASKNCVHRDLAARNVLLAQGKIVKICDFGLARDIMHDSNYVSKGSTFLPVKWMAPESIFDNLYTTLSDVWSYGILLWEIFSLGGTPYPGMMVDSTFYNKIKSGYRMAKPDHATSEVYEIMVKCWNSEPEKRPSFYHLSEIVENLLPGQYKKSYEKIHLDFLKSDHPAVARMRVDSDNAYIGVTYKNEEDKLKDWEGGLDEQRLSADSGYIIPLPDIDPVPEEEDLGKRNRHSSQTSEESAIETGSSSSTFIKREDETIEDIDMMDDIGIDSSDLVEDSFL
Data set [6] concerns the target Receptor-type tyrosine-protein kinase FLT3 (Homo sapiens) (UniProt P36888). In words: Inhibition of Flt3 using Tyr 02 peptide as substrate at 10 uM after 60 mins by Z'-LYTE assay.
For data set [7], the target named is Vascular endothelial growth factor receptor 3 (Homo sapiens) (UniProt P35916). In words: Inhibition of VEGFR3 using Tyr 04 peptide as substrate at 10 uM after 60 mins by Z'-LYTE assay.
Vascular endothelial growth factor receptor 3 (Homo sapiens), sequence (P35916 whole entry): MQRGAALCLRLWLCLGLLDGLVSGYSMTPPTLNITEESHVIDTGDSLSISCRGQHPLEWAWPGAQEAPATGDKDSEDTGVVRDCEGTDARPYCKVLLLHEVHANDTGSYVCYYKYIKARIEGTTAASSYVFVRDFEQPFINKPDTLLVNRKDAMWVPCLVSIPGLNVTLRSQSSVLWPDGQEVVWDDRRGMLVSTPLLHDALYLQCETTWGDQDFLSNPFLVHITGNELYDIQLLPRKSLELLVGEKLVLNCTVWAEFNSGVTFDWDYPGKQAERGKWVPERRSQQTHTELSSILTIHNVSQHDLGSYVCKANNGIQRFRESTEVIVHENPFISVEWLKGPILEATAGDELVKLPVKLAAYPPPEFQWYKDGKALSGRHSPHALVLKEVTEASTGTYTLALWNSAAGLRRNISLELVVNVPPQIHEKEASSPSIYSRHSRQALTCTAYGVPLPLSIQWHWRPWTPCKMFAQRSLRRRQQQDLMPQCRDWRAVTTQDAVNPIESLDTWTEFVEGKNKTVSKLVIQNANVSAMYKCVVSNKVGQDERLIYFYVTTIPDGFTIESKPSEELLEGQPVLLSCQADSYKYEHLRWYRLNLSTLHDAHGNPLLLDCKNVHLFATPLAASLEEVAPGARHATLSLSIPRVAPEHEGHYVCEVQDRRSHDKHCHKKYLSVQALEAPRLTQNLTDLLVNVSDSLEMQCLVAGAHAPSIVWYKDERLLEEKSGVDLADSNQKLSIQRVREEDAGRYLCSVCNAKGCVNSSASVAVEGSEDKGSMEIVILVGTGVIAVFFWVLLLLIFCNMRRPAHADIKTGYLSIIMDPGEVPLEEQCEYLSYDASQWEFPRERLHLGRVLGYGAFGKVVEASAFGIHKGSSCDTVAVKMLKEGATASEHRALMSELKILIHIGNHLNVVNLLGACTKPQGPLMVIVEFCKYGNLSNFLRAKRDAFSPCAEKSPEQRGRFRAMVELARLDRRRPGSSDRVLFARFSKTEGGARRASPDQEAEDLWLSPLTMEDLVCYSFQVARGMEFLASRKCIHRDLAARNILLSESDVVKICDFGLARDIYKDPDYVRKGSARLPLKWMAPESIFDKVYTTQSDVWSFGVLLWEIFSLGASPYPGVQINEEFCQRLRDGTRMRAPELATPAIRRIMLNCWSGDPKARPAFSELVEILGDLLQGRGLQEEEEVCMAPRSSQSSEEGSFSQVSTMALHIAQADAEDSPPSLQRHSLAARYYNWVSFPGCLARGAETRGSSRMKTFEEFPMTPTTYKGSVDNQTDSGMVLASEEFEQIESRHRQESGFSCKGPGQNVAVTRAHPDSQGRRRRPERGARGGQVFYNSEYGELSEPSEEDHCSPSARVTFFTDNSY
Data set [8] deals with Receptor-type tyrosine-protein kinase FLT3 (Homo sapiens) (UniProt P36888). In words: Inhibition of Flt3 using Tyr 02 peptide as substrate at 1 uM after 60 mins by Z'-LYTE assay.
In data set [9] the target is Platelet-derived growth factor receptor beta (Homo sapiens) (UniProt P09619). In words: Inhibition of PDGFRbeta using Tyr 04 peptide as substrate at 1 uM after 60 mins by Z'-LYTE assay.
Data set [10] concerns the target Vascular endothelial growth factor receptor 3 (Homo sapiens) (UniProt P35916). In words: Inhibition of VEGFR3 using Tyr 04 peptide as substrate at 1 uM after 60 mins by Z'-LYTE assay.
Data set [11] deals with T2, Mast/stem cell growth factor receptor Kit. In words: Inhibition of c-Kit using Tyr 06 peptide as substrate at 1 uM after 60 mins by Z'-LYTE assay.
Data set [12] deals with Vascular endothelial growth factor receptor 1 (Homo sapiens) (UniProt P17948). In words: Inhibition of VEGFR1 using Tyr 04 peptide as substrate at 10 uM after 60 mins by Z'-LYTE assay.
In data set [13] the target is Angiopoietin-1 receptor (Homo sapiens) (UniProt Q02763). In words: Inhibition of Tie-2 using Tyr 05 peptide as substrate at 10 uM after 60 mins by Z'-LYTE assay.
Data set [14] addresses Platelet-derived growth factor receptor alpha (Homo sapiens) (UniProt P16234). In words: Inhibition of PDGFRalpha using Tyr 04 peptide as substrate at 10 uM after 60 mins by Z'-LYTE assay.
For data set [15], the target named is T3, Vascular endothelial growth factor receptor 2 (Homo sapiens, UniProt P35968). In words: Inhibition of KDR using Tyr 01 peptide as substrate at 1 uM after 60 mins by Z'-LYTE assay.
T3 sequence (P35968 whole entry): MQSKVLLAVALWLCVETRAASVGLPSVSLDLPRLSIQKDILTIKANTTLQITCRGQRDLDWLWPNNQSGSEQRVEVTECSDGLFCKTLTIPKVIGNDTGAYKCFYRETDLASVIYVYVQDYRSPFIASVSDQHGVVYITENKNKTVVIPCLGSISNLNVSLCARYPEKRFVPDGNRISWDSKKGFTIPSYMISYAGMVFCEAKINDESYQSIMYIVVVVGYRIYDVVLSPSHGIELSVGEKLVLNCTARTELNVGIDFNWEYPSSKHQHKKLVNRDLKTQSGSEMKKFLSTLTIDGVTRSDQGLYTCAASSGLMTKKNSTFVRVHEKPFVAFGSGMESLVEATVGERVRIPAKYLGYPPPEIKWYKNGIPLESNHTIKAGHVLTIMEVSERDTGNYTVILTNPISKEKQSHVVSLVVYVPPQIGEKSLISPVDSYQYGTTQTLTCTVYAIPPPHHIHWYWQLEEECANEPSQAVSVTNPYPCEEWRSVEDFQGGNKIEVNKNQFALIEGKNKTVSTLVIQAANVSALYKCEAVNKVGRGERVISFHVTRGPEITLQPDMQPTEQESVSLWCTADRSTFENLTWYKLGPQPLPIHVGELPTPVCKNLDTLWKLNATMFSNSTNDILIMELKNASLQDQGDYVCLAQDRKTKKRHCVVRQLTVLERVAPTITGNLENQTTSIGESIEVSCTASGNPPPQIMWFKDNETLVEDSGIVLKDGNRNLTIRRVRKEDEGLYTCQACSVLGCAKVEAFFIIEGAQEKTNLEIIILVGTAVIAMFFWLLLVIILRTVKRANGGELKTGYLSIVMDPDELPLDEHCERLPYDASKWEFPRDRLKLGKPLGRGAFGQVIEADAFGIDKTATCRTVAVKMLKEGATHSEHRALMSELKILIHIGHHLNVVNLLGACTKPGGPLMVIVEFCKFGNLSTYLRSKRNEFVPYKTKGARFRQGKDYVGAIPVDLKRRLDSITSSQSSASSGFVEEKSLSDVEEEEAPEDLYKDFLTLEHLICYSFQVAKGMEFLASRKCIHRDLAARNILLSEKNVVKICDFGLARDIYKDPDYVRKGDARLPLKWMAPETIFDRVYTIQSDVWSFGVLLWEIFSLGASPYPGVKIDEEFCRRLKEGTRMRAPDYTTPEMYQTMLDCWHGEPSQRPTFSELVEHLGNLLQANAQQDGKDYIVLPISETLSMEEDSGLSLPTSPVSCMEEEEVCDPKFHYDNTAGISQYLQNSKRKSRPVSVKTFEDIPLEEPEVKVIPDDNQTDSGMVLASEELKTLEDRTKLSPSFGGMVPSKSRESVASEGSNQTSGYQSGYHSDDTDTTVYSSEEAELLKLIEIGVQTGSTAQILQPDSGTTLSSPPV
For data set [16], the target named is T3, Vascular endothelial growth factor receptor 2. In words: Inhibition of KDR using Tyr 01 peptide as substrate at 10 uM after 60 mins by Z'-LYTE assay.
Data set [17] addresses Vascular endothelial growth factor receptor 1 (Homo sapiens) (UniProt P17948). In words: Inhibition of VEGFR1 using Tyr 04 peptide as substrate at 1 uM after 60 mins by Z'-LYTE assay.

The structures appear in SMILES notation. A value given as a limit tells only on which side of the number the result lay.

As to `O=C1c2c(O)ccc(O)c2C(=O)c2c(NCCNCCO)ccc(NCCNCCO)c21` [MITOXANTRONE], in data set [1], the selectivity ratio at 72 h was found to be 15.3.
Turning to `O=C(Nc1ccc(OC(F)(F)F)cc1)c1sccc1NCc1cccc([N+](=O)[O-])c1`, the inhibition in [2], in data set [3], in [4], in data set [5], in [6] and in [7] was less than 40% in each case. The inhibition in data set [8], in data set [9], in [10], in data set [11], in data set [12] and in [13] was less than 40% each time. In addition, the inhibition in data set [14], in [15], in data set [16] and in data set [17] was less than 40% each time.
Regarding `Nc1ccccc1CNc1ccsc1C(=O)Nc1ccc(OC(F)(F)F)cc1`, the inhibition in data set [2], in [3], in [4], in data set [5], in data set [6] and in data set [7] was less than 40% each time. Further, the inhibition in [8], in data set [9], in [10], in [11], in [12] and in [13] was less than 40% throughout. Also, the inhibition in data set [14], in [15], in data set [16] and in data set [17] was less than 40% each time.
For `O=C(Nc1ccc(OC(F)(F)F)cc1)c1sccc1NCc1ccccc1[N+](=O)[O-]`, the inhibition in [2], in [3], in data set [4], in [5], in data set [6] and in data set [7] was less than 40% throughout. Besides, the inhibition in [8], in data set [9], in data set [10], in data set [11], in data set [12] and in [13] was less than 40% each time. The inhibition in [14], in [15], in [16] and in [17] was less than 40% throughout.
Turning to `O=C(Nc1ccc(OC(F)(F)F)cc1)c1sccc1NCc1ccccc1N=C=S`, the inhibition in data set [2], in [3], in [4], in data set [5], in [6] and in data set [7] was less than 40% each time. In addition, the inhibition in data set [8], in data set [9], in data set [10], in data set [11], in [12] and in data set [13] was less than 40% each time. Also, the inhibition in data set [14], in data set [15], in [16] and in data set [17] was less than 40% throughout.
As to `O=C(Nc1ccc(OC(F)(F)F)cc1)c1sccc1NCc1ccc([N+](=O)[O-])cc1`, the inhibition in [2], in data set [3], in data set [4], in data set [5], in data set [6] and in data set [7] was less than 40% each time. Also, the inhibition in data set [8], in data set [9], in [10], in data set [11], in [12] and in [13] was less than 40% throughout. Moreover, the inhibition in data set [14], in data set [15], in data set [16] and in data set [17] was less than 40% throughout.
Take `Nc1cccc(CNc2ccsc2C(=O)Nc2ccc(OC(F)(F)F)cc2)c1`: the inhibition in data set [2], in [3], in data set [4], in data set [5], in [6] and in data set [7] was less than 40% throughout. For the same molecule, the inhibition in [8], in [9], in data set [10], in [11], in data set [12] and in data set [13] was less than 40% in each case. Also, the inhibition in data set [14], in [15], in data set [16] and in [17] was less than 40% in each case.
On to `CC(=O)Nc1ccc(CNc2ccsc2C(=O)Nc2ccc(OC(F)(F)F)cc2)cc1`, for which the inhibition in [2], in data set [3], in data set [4], in data set [5], in [6] and in data set [7] was less than 40% in each case. Besides, the inhibition in data set [8], in data set [9], in [10], in [11], in [12] and in data set [13] was less than 40% throughout. Moreover, the inhibition in [14], in data set [15], in data set [16] and in [17] was less than 40% each time.
Regarding `CC(=O)Nc1ccccc1CNc1ccsc1C(=O)Nc1ccc(OC(F)(F)F)cc1`, the inhibition in data set [2], in [3], in [4], in data set [5], in [6] and in [7] was less than 40% throughout. Also, the inhibition in [8], in data set [9], in data set [10], in data set [11], in [12] and in data set [13] was less than 40% each time. The inhibition in [14], in [15], in data set [16] and in data set [17] was less than 40% in each case.
